# NALP1 yeast inh = NALP1 inflammasome inhibitors in reconstituted yeast, colorimetric, S. cerevisiae, triplicate retest | S. cerevisiae NALP1/ASC/caspase-1 growth, X-gal OD620, 72 h | hit rate 0.61% among 280,000 | inhibition, % at 10 µM | AID 2071, 2009; in the data active = inhibition mostly above about 24%, no sharp cut-off; inactive = mostly below about 32%
# L major viab = Leishmania major promastigote growth inhibition, primary screen. Leishmania major promastigotes, resazurin fluorescence viability. inhibition, % at 10 µM. hit rate 9% among 200,000. AID 1063, 2008;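 also: promastigotes grown with compound for 44 hours at 28 °C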
# Calb FLC = C. albicans growth inhibition with fluconazole, primary screen, CaCi-2 strain, Alamar Blue fluorescence; C. albicans CaCi-2 + fluconazole, 48 h; growth inhibition, % (no concentration beside the values); hit rate 0.57% among 300,000;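 active = growth inhibition above about 58% in most replicates, limit read from the data, passing the limit was not always enough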;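 also: all wells also contain fluconazole at 8 µg/ml as a sub-toxic cotreatment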
# NLRP3 yeast inh = NALP3 inflammasome inhibitors in reconstituted yeast, primary screen, luminescence, uHTS. hit rate 0.39% among 330,000. AID 2825, 2010. Yeast reconstituted NLRP3/ASC/caspase-1, beta-gal luminescence, 24 h. inhibition, % at 10 µM;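 active = inhibition of 50% or more; inactive = inhibition below 50%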
# PolyA inhibitor = polyadenylation inhibitors in yeast reporter cells, primary screen, luminescence, S. cerevisiae; hit rate 0.02% among 300,000; activity score, % at 12 µM; S. cerevisiae SKY197-pL101 polyadenylation reporter, beta-gal luminescence; efflux-impaired pdr1/pdr3 knockout yeast; score 100 = 6 SD above DMSO; AID 1875, 2009;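 active = lowest replicate activity score at least 50, where 100 means six control SD above control mean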;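 also: yeast exposed to compound for 9 h at 30 °C; higher score means more reporter readthrough which indicates perturbed polyadenylation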
# T cruzi repl = inhibitors of intracellular T. cruzi growth, primary screen, luminescence, NIH3T3 host cells; T. cruzi beta-gal in NIH3T3, 90 h; inhibition, % (concentration not given with the values); AID 1885, 2009; hit rate 1.4% among 300,000;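 active = mean inhibition across valid replicates above about 55%, limit read from the data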;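 also: signal also drops with host cell toxicity which is not excluded here; higher percent means less beta-gal luminescence so fewer parasites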
#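 System – NIH/3T3 host cells with β-galactosidase reporter T. cruzi · Doses – single 50 nL compound addition per well in DMSO · Reagent – 5000 T. cruzi trypomastigotes/well · Medium – Low-serum DMEM with 2% FBS · Timing – ≥90 h infection period, 3 h prior cell attachment · Evaluation – parasite load inhibition, % · Technique – GalScreen luminescence, 60 min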
# NALP3 yeast conf = NALP3 inhibitors retested in yeast, confirmation, luminescence, single concentration; shares compounds with NLRP3 yeast inh; yeast expressing human NALP3; inhibition, % at 10 µM; hit rate 81% among 1,300; AID 435006, 2010; in the data active = inhibition above about 48%
# Casp1 ASC ctr = CASP1-PYCARD signaling inhibition in yeast, confirmatory test, counterassay for NLRP3 inhibitor program, one-dose. shares compounds with NLRP3 yeast inh. yeast expressing Caspase-1-ASC, luminescence counter screen. inhibition, % at 10 µM. hit rate 66% among 1,000. AID 488784, 2010
# NALP3 yeast rt = NALP3 inhibitors in yeast, repeat test, confirmation, luminescence, single concentration, retest; shares compounds with NLRP3 yeast inh; yeast expressing human NALP3, luminescence read-out; inhibition, % at 10 µM; hit rate 53% among 1,000; AID 488794, 2010
# Hits are given with their value; i = inactive; nt = no result shown. This is one part of a sample in which hits are shown more often than they occur. Rule as the data show it, unless noted: active = inhibition above about 50%; inactive = the rest.
SMILES,NALP1 yeast inh,L major viab,Calb FLC,NLRP3 yeast inh,PolyA inhibitor,T cruzi repl,NALP3 yeast conf,Casp1 ASC ctr,NALP3 yeast rt
CCOc1ccc(OCC)c(S(=O)(=O)NCCCN2CCOCC2)c1,i,i,i,i,i,i,nt,nt,nt
C[C@H](NC(=O)c1[nH]cnc1C(=O)Nc1ccc(Cl)cc1)C(=O)OC(C)(C)C,nt,nt,i,58,i,i,65,i,i
Cc1cc(C)c(C)c(OCCOCCN2CCN(C)CC2)c1,i,i,i,i,i,i,nt,nt,nt
Cc1ccc(S(=O)(=O)N(Cc2ccc(C(F)(F)F)cc2)C(=O)N2CCN(C)CC2)cc1,nt,nt,i,i,i,i,nt,nt,nt
COc1ccc(C(=O)/C=C/c2cccs2)c(OC(=O)N2CCOCC2)c1,i,i,i,i,i,i,nt,nt,nt
CCC1CCC2(CC1)NC(=O)N(CC(=O)N1CCc3ccccc31)C2=O (stereo unspecified),nt,nt,nt,i,nt,nt,nt,nt,nt
CC1CN(C(=O)CN(C)S(=O)(=O)c2ccc3ccccc3c2)CC(C)O1 (stereo unspecified),i,nt,i,i,i,i,nt,nt,nt
CCCN1CCCc2cc(CN)ccc21,i,100.0,i,53.9,i,89.0,59.8,nt,nt
COc1ccc(CNC(=O)[C@]2(C)CCC[C@@]3(C)C4CC[C@@]5(C)C[C@]4(CCC32)CC5=O)cc1 (stereo partly specified),nt,nt,nt,51,nt,nt,i,nt,nt
O=C(NCCCn1ccnc1)c1c(F)cccc1F,i,nt,i,i,i,i,nt,nt,nt
Cc1nc2nc(-c3cccs3)[nH]c2cc1Br,nt,nt,i,53.6,i,i,75.7,59.5,62.8
CCCc1ccc(S(=O)(=O)N/N=C(/C)c2ccc3c(c2)OCO3)cc1,i,nt,i,i,i,i,nt,nt,nt
O=C(Nc1ccccc1)C(=O)c1c[nH]c2ccccc12,i,nt,i,57.6,i,i,75.4,i,i
S=C(NCc1ccc(Cl)cc1)NCc1ccco1,i,nt,i,i,i,i,nt,nt,nt
CN(C)S(=O)(=O)c1cccc(C(=O)NCC(=O)NC2CCN(Cc3ccccc3)CC2)c1,i,nt,i,i,i,i,nt,nt,nt
C=C(C)COc1ccc2c(C)c(CC(=O)OC)c(=O)oc2c1C,i,58.2,nt,66.3,nt,nt,77.9,83.0,79.8
CC(C)(C)c1csc(N/N=C/c2cccnc2)n1,i,i,i,58.4,i,i,68.5,75.5,55.6
S=C(Nc1cc(Cl)cc(Cl)c1)NC1CCN(Cc2ccccc2)CC1,i,nt,i,55.6,i,i,52.7,nt,nt

# Compound activity from PubChem.
